The list is not random: actives were taken first. Their share in the collection is about 4.9%.
NF-kB neuron act = NF-kB expression increase, human neuronal cells; AID 1239; fold change at 12.5 µM; NF-kB reporter expression; hits give high values; 1.6% of 190,000 active; in the data active = fold change above about 3.3
STAT1 act = increases IFN-gamma driven STAT1 reporter signal; NIH 3T3 STAT1-luciferase reporter, luminescence; 100% = IFN-gamma alone, no compound; activation (% of control), % at 5.5 µM; 2.6% of 200,000 active; AID 932;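 active = activation above the screen-wide mean activation plus 3 SD, cut at about 130% in these data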
STAT1 inh = STAT1 signaling inhibition | 0.35% of 200,000 active | inhibition, % at 5.5 µM | NIH 3T3 STAT1-luciferase reporter, IFN-gamma, luminescence | AID 920;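 active = inhibition above a set limit, the mean inhibition across all tested compounds plus 3 SD, cut at about 34% in these data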
APP 5'UTR act = activates APP 5'UTR luciferase reporter; 1% of 190,000 active; activation, % at 2 µM; SH-SY5Y APP 5'UTR luciferase reporter, luminescence; zero percent = DMSO vehicle wells;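 active = activation above a set limit, based on mean plus 3 SD of controls, cut at about 140% in these data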
STAT3 inh = reduces IL-6 driven STAT3 reporter signal. inhibition, % at 5.5 µM. U3A cells, IL-6 STAT3-luciferase reporter, luminescence; host cell line lacks STAT1. 0.89% of 190,000 active. AID 862;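 active = inhibition above the mean inhibition across all screened compounds plus 3 SD, cut at about 44% in these data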
STAT3 activator = STAT3 signaling activation; 0.91% of 190,000 active; activation (% of control), % at 5.6 µM; U3A cells, IL-6 STAT3-luciferase reporter, luminescence; 100% = signal with IL-6 EC80 alone; AID 871;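 active = activation above the screen-wide mean of compound activation plus 3 SD, cut at about 130% in these data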
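Material: STAT1-lacking human U3A cells, STAT3 luciferase reporter | Benchmarks: IL-6-only wells as 100% reference | Probe or stimulus: IL-6 (33 ng/mL) | Timing: Compound 1 h, then IL-6 6 h at 37 °C | Detection: Luminescence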
Of the large screens only hits and unclear results are named; the others gave an inactive call.

Cc1nc2ccccc2c2c1C(=O)N(c1cccc(C(=O)O)c1)C2=O	none
O=C1[C@@H]2Cc3c([nH]c4ccccc34)[C@@H](c3ccccc3)N2C(=O)[C@@H]2Cc3c([nH]c4ccccc34)[C@@H](c3ccccc3)N12	STAT3 activator 137.2
O=C(O)c1cccc(-c2nc3ccccc3[nH]2)c1	STAT1 inh 55, STAT3 inh 65
COc1cccc(NC(=O)COc2nc3ccccc3nc2C)c1	none
CC(C)(C)C(=O)N1CCc2cc(-c3csc(N)n3)ccc21	STAT1 inh 37.4, STAT3 inh 84.7
O=C(Nc1cccnc1Cl)c1noc2c1CCc1ccccc1-2	STAT1 act 135
CN(c1ccccc1)S(=O)(=O)c1cccc(C(=O)OCC(=O)NCCCN2CCCC2=O)c1	none
CC(C)c1cc(C(=O)Nc2cc(Br)ccc2O)no1	NF-kB neuron act 7.54
CCCNC(=S)Nc1c(C)n(C)n(-c2ccccc2)c1=O	none (no result: NF-kB neuron act)
Cc1ccc(C(=O)Nc2nnc(NC(=S)Nc3ccccc3)s2)cc1	none
CCc1ccc(/C=N\NC(=O)c2ccc(Br)o2)s1	STAT1 act 146.0
CCOCCCNC(=O)c1cc2c(-c3ccc(Cl)cc3)nn(C)c2s1	STAT3 activator 136
Cc1ccn2c(C(=O)c3ccc(Cl)cc3)cnc2c1	STAT1 act 146, APP 5'UTR act 165
Cc1nc2ccccc2c(=O)n1NC(=O)C1CC1	none (no result: NF-kB neuron act)
Cc1ccc(-c2nnc(SCC(C)C)n2C)cc1	STAT1 act 137.7
CC(=O)c1c(C)[nH]c(C(=O)Nc2ccc(C)cn2)c1C	STAT1 inh 39, STAT3 inh 90
O=C(NC1=NCCS1)c1ccc(OCC2CCCO2)cc1 (stereo not drawn)	none
CCN(CC)C(=O)Cn1c(=O)n(CCCC(=O)NCc2ccccc2)c(=O)c2sccc21	none
C/C(=N\N1CCN(C2c3ccccc3-c3ccccc32)CC1)c1cccnc1	none
CN(C)/C=C/C(=O)c1ccc(Cl)cc1Cl	none
CCCOC1CCCN(C(=O)CCc2nnc(Cc3cccc(C)c3)o2)C1 (stereo not drawn)	STAT1 act 143
O=C(CCc1nc2ccccc2[nH]1)Nc1ccccc1F	none (no result: STAT3 inh, STAT3 activator)
Cc1ccc(-c2nc(C#N)c(NCc3ccco3)o2)cc1	NF-kB neuron act 3.6
O=C1CCNc2cc3ccccc3cc21	STAT3 activator 137
Cc1csc(NC(=O)Nc2cccc(Cl)c2)n1	NF-kB neuron act 4.6, STAT1 act 134.1
CC(C)CN1CCN(Cc2cccc3cccnc23)CC1CCO (stereo not drawn)	none
O=C(Nc1ccc(Cl)cc1)C1=Cc2ccccc2OC1	NF-kB neuron act 9.2, STAT1 act 143, APP 5'UTR act 210
CCCc1cc(C(=O)Nc2nccs2)cs1	NF-kB neuron act 6.71, STAT1 act 129.5, APP 5'UTR act 152.0
Cc1ccc(/C=N/c2sc3c(c2C#N)CCCCC3)o1	STAT1 act 139
O=C(c1cc(COc2c(F)cccc2F)on1)N1CCc2ccccc2C1	none
O=C(N/N=C/c1ccc2c(c1)OCO2)c1ccc(Br)o1	NF-kB neuron act 3.53, STAT1 act 142.4
CCN(CC(=O)Nc1ccc2c(c1)OCCO2)C(=O)/C=C/c1ccccc1	none
O=C1OC(/C=C/c2ccc(Cl)cc2Cl)=NC/1=C\c1cccs1	none
Cc1nc(NC(=O)c2cc3c(s2)CCCCC3)sc1C(=O)N(C)C	STAT1 act 132.0
Cn1c(SCc2ccccc2Cl)nc2ccccc21	STAT1 act 141
COc1cccc(CNc2ccc(Br)cn2)c1O	NF-kB neuron act 6.26, APP 5'UTR act 151.6
COc1ccc(C(=O)Nc2cc3c(cc2Cl)OCCCO3)cc1	NF-kB neuron act 4.3, STAT1 act 137
COc1ccc(CCNc2nnc(Sc3nnnn3-c3ccccc3)s2)cc1OC	NF-kB neuron act 3.7
Cc1occc1C(=O)N/N=C/c1ccc(Br)s1	STAT1 act 138.8
c1cncc(-c2nnc(SCCSc3nnc(-c4cccnc4)o3)o2)c1	none (no result: NF-kB neuron act)
O=C(CSc1ncn(-c2ccccc2)n1)c1cccs1	NF-kB neuron act 3.5, STAT1 act 129
CCOC(=O)CNC(=S)n1cnc(N)n1	none
CC(=O)c1cnc(Nc2ccccc2)s1	none
CCOC(=O)c1sc(-c2ccccc2)nc1C	STAT1 act 134.9
O=C(Nc1nc(-c2ccccn2)cs1)c1ccco1	none
C=CCn1c(C)csc1=Nc1ccc(C(C)=O)cc1	none
Cc1nn(C(=O)c2cc3sccc3[nH]2)c(C)c1C	STAT1 act 138, STAT3 activator 143
Cc1ccnc(NC(=O)CCCOc2cc(=O)n(C)c3ccccc23)c1	NF-kB neuron act 7.6
O=C(N/N=C/c1ccccc1O)C(=O)Nc1ccccn1	none
O=[N+]([O-])c1nn(-c2ccc3c(c2)OCCO3)n(O)c1=NCCCO	none
c1ccc(CCC2CCCCN2Cc2cn[nH]c2-c2cc3ccccc3o2)nc1 (stereo not drawn)	none
Cc1ccc(-c2nc(=S)c3c(n2Cc2ccco2)CCCC3)cc1	STAT3 activator 143
Cc1ccc(-c2nnc(CCC(=O)NCC3C4CC5CC(C4)CC3C5)o2)s1 (stereo not drawn)	STAT1 act 147
NC(=O)c1c(NC(=O)c2ccncc2)sc2c1CCCC2	none
O=C(NCSc1ccnc(SCNC(=O)c2ccc(F)cc2)n1)c1ccc(F)cc1	none
CCC(C)N(CC(=O)Nc1cccc(C)c1C)C(=O)CCl (stereo not drawn)	STAT1 inh 38.2, STAT3 inh 70.1
CCc1ccc(NC(=O)Nc2cccs2)cc1	NF-kB neuron act 3.8, STAT1 act 133.7
Cc1ccc(NC(=O)c2onc(C)c2Cl)cc1	none
CCN1/C(=C\C(=S)Nc2ccccc2)Sc2ccccc21	STAT1 act 144
O=C(O)c1cccc(NC(=O)c2ccc(Cl)c(S(=O)(=O)N3CCCCCC3)c2)c1	STAT1 inh 39, STAT3 inh 53
Cc1nc2sc(C(=O)Nc3ccccc3)c(N)c2c(C)c1[N+](=O)[O-]	APP 5'UTR act 168
O=C(c1cccc([N+](=O)[O-])c1)N1CCOCC1	none
CCC(C)n1c(=S)[nH]c2c(sc3ccc([N+](=O)[O-])cc32)c1=O (stereo not drawn)	none
Cc1cc(C)n(-c2ccc(C(=O)Nc3nnc(C)s3)cc2)n1	none
CC1=NN(c2ccc([N+](=O)[O-])cc2)C(=O)/C1=C\N(C)C	none
C/C(=N\NC(=O)c1ccccc1)c1ccccc1F	STAT1 act 132.4
COc1ccc(C2NN=C(c3ccc(C)cc3)S2)cc1OC (stereo not drawn)	NF-kB neuron act 3.5, STAT1 act 136, APP 5'UTR act 164
Cc1cnc(C(=O)Nc2ccc3c(c2)CCC3)cn1	NF-kB neuron act 7.44, APP 5'UTR act 163.3
COC(=O)[C@@H]1CCCN1C(=O)CCc1nnc(CCc2c[nH]c3ccccc23)o1	none

Assay outcomes (PubChem)
